Test results from ChEMBL document CHEMBL1145471, “Small molecule regulators of autophagy identified by an image-based high-throughput screen” (Proc Natl Acad Sci U S A, 2007).
Where a SMILES comes first, the peptide text is derived from it. [ ]: non-standard residue; d: D form. Nle = CCCC[C@H](N)C(=O)O

Tests used:
Type in all cases: functional
[1] = system: H4; assay: Increase in long-lived protein degradation in human H4 cells after 2 hrs relative to control; set-up: concentration or dose not given beside the values
[2] = system: H4; assay: Decrease in FYVE-RFP+ vesicle intensity per cell in human H4 cells after 8 hrs relative to control; set-up: concentration or dose not given beside the values
Summary of the method: (§1)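 H4 cells stably expressing FYVE-RFP (H4-FYVE), grown in DMEM with 10% FBS, penicillin/streptomycin and 2 mM L-glutamine at 37°C, 5% CO2, seeded in 96-well plates and exposed to compound. Fixed in 4% paraformaldehyde, nuclei stained with 3 μg/ml DAPI, FYVE-RFP+ vesicles quantified by high-throughput fluorescence microscopy against DMSO control. Triplicate wells, mean ± SD.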

[3] = system: H4; assay: Increase in light chain 3-GFP+ autophagosome vesicle intensity per cell in human H4 cells at 7.3 uM after 24 hrs by high throughput fluorescence microscopy relative to control
Summary of the method: (§2)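 H4 cells stably expressing LC3-GFP, seeded in 96-well plates and exposed to compound for 24 h; fixed in 4% paraformaldehyde, nuclei stained with 3 μg/ml DAPI. Automated fluorescence microscopy scored number, size and intensity of LC3-GFP spots; values expressed relative to DMSO-treated wells, rapamycin positive control. Triplicate wells, mean ± SD; experiments repeated three times.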

[4] = system: H4; assay: Increase in long-lived protein degradation in human H4 cells after 1 hr relative to control; set-up: concentration or dose not given beside the values
[5] = system: H4; assay: Increase in long-lived protein degradation in human H4 cells after 4 hrs relative to control; set-up: concentration or dose not given beside the values
[6] = system: H4; assay: Decrease in FYVE-RFP+ vesicle intensity per cell in human H4 cells after 4 hrs relative to control; set-up: concentration or dose not given beside the values; summary of the method: as §1
[7] = system: H4; assay: Increase in light chain 3-GFP+ autophagosome vesicle number per cell in human H4 cells at 7.3 uM after 24 hrs by high throughput fluorescence microscopy relative to control
Summary of the method: (§3)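 H4 cells stably expressing LC3-GFP, kept in DMEM/10% FBS at 37°C, 5% CO2, were seeded in 96-well plates and exposed to compound for 24 h. Cells were then fixed in 4% paraformaldehyde and stained with 3 μg/ml DAPI. Automated fluorescence microscopy scored the number, size and intensity of LC3-GFP spots. Values are percent of DMSO wells, in triplicate, mean ± SD. Rapamycin served as positive control.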

[8] = system: H4; assay: Increase in light chain 3-GFP+ autophagosome vesicle area per cell in human H4 cells at 7.3 uM after 24 hrs by high throughput fluorescence microscopy relative to control; summary of the method: as §2
[9] = system: H4; assay: Increase in long-lived protein degradation in human H4 cells after 24 hrs relative to control; set-up: concentration or dose not given beside the values
[10] = system: H4; assay: Decrease in FYVE-RFP+ vesicle intensity per cell in human H4 cells after 2 hrs relative to control; set-up: concentration or dose not given beside the values; summary of the method: as §1
[11] = system: H4; assay: Induction of light chain 3-GFP level in human H4 cells at 7.3 uM after 24 hrs by high throughput fluorescence microscopy relative to control; summary of the method: as §3
[12] = system: H4; assay: Increase in light chain 3-GFP+ autophagosome vesicle intensity per cell in human H4 cells at 6.3 uM after 24 hrs by high throughput fluorescence microscopy relative to control; summary of the method: as §2
[13] = system: H4; assay: Effect on FYVE-RFP+ vesicle intensity per cell in human H4 cells after 2 hrs relative to control; set-up: concentration or dose not given beside the values; summary of the method: as §1
[14] = system: H4; assay: Induction of light chain 3-GFP level in human H4 cells at 6.3 uM after 24 hrs by high throughput fluorescence microscopy relative to control; summary of the method: as §3
[15] = system: H4; assay: Effect on FYVE-RFP+ vesicle intensity per cell in human H4 cells after 8 hrs relative to control; set-up: concentration or dose not given beside the values; summary of the method: as §1
[16] = system: H4; assay: Increase in light chain 3-GFP+ autophagosome vesicle number per cell in human H4 cells at 6.3 uM after 24 hrs by high throughput fluorescence microscopy relative to control; summary of the method: as §3
[17] = system: H4; assay: Effect on FYVE-RFP+ vesicle intensity per cell in human H4 cells after 4 hrs relative to control; set-up: concentration or dose not given beside the values; summary of the method: as §1
[18] = system: H4; assay: Increase in light chain 3-GFP+ autophagosome vesicle area per cell in human H4 cells at 6.3 uM after 24 hrs by high throughput fluorescence microscopy relative to control; summary of the method: as §2
[19] = system: H4; assay: Increase in light chain 3-GFP+ autophagosome vesicle intensity per cell in human H4 cells at 5.4 uM after 24 hrs by high throughput fluorescence microscopy relative to control; summary of the method: as §2
[20] = system: H4; assay: Increase in light chain 3-GFP+ autophagosome vesicle area per cell in human H4 cells at 5.4 uM after 24 hrs by high throughput fluorescence microscopy relative to control; summary of the method: as §2
[21] = system: H4; assay: Induction of light chain 3-GFP level in human H4 cells at 5.4 uM after 24 hrs by high throughput fluorescence microscopy relative to control; summary of the method: as §3
[22] = system: H4; assay: Increase in light chain 3-GFP+ autophagosome vesicle number per cell in human H4 cells at 5.4 uM after 24 hrs by high throughput fluorescence microscopy relative to control; summary of the method: as §3
[23] = system: H4; assay: Increase in light chain 3-GFP+ autophagosome vesicle number per cell in human H4 cells at 4.8 uM after 24 hrs by high throughput fluorescence microscopy relative to control; summary of the method: as §3
[24] = system: H4; assay: Increase in light chain 3-GFP+ autophagosome vesicle intensity per cell in human H4 cells at 4.8 uM after 24 hrs by high throughput fluorescence microscopy relative to control; summary of the method: as §2
[25] = system: H4; assay: Increase in light chain 3-GFP+ autophagosome vesicle area per cell in human H4 cells at 4.8 uM after 24 hrs by high throughput fluorescence microscopy relative to control; summary of the method: as §2
[26] = system: H4; assay: Induction of light chain 3-GFP level in human H4 cells at 4.8 uM after 24 hrs by high throughput fluorescence microscopy relative to control; summary of the method: as §3
[27] = system: H4; assay: Increase in light chain 3-GFP+ autophagosome vesicle area per cell in human H4 cells at 6.5 uM after 24 hrs by high throughput fluorescence microscopy relative to control; summary of the method: as §2
[28] = system: H4; assay: Increase in light chain 3-GFP+ autophagosome vesicle intensity per cell in human H4 cells at 6.5 uM after 24 hrs by high throughput fluorescence microscopy relative to control; summary of the method: as §2
[29] = system: H4; assay: Induction of light chain 3-GFP level in human H4 cells at 6.5 uM after 24 hrs by high throughput fluorescence microscopy relative to control; summary of the method: as §3
[30] = system: H4; assay: Increase in light chain 3-GFP+ autophagosome vesicle number per cell in human H4 cells at 6.5 uM after 24 hrs by high throughput fluorescence microscopy relative to control; summary of the method: as §3

Structure (SMILES)	Activity [1]	Activity [2]	Activity [3]	Activity [4]	Activity [5]	Activity [6]	Activity [7]	Activity [8]	Activity [9]	Activity [10]	Activity [11]	Activity [13]	Activity [15]	Activity [17]	other results
CC(C)(c1ccc(OCC2CO2)cc1)c1ccc(OCC2CO2)cc1 (centres undefined)	84.65%	58.53%	182.11%	96.5%	95.85%	53.06%	156.58%	175.52%	91.78%	44.65%	132.48%	–	–	–	–
CCCNC(=O)[C@H]1O[C@@H]1C(=O)N[C@H](C(=O)N1CCC[C@H]1C(=O)OC)[C@@H](C)CC	110.18%	–	–	115.2%	81%	–	–	–	89.11%	–	–	65.94%	86.43%	79.82%	Activity [12]: 272.48%; Activity [14]: 132.2%; Activity [16]: 197.44%; Activity [18]: 239.2%
N#Cc1cc2c(OCC(O)CN3CCN(C(c4ccccc4)c4ccccc4)CC3)cccc2[nH]1 (centres undefined)	108.53%	–	–	90.63%	101.77%	–	–	–	90.03%	–	–	65.87%	72.4%	59.79%	Activity [19]: 329.96%; Activity [20]: 275.43%; Activity [21]: 94.7%; Activity [22]: 224.74%
CNc1ccc2oc(C[C@@H]3OC4(CC[C@@H]3C)O[C@H]([C@@H](C)C(=O)c3ccc[nH]3)[C@H](C)C[C@H]4C)nc2c1C(=O)O (some centres undefined)	–	–	–	–	–	–	–	–	–	–	–	–	–	–	Activity [23]: 181.04%; Activity [24]: 15083%; Activity [25]: 172.66%; Activity [26]: 49.3%
CCCC[C@@H](C=O)NC(=O)[C@H](CC(C)C)NC(=O)[C@H](CC(C)C)NC(C)=O (Ac-Leu-Leu-[Nle]-aldehyde)	104.95%	–	–	124.56%	91.35%	–	–	–	95.45%	–	–	72.86%	88.42%	84.85%	Activity [27]: 362.79%; Activity [28]: 495.29%; Activity [29]: 96.31%; Activity [30]: 277.88%
CCOC(=O)[C@H]1O[C@@H]1C(=O)N[C@@H](CC(C)C)C(=O)NCCC(C)C [ALOXISTATIN]	76.35%	39.61%	244.88%	84.82%	79.98%	53.97%	169.98%	195.1%	91.33%	48.31%	119.19%	–	–	–	–
